Activity calls are given as the source filed them. The calls are words filed in the database; no cut-off is given here.
How the values were obtained:
[1] = target: T1, Peroxisome proliferator-activated receptor gamma (Homo sapiens) (UniProt P37231); assay: Transactivation of human PPARgamma expressed in human MCF7 cells harboring pPPRE3-tk-luc reporter at 10 uM after 24 hrs by luciferase reporter gene assay relative to control; format: cell-based
T1 sequence (whole entry): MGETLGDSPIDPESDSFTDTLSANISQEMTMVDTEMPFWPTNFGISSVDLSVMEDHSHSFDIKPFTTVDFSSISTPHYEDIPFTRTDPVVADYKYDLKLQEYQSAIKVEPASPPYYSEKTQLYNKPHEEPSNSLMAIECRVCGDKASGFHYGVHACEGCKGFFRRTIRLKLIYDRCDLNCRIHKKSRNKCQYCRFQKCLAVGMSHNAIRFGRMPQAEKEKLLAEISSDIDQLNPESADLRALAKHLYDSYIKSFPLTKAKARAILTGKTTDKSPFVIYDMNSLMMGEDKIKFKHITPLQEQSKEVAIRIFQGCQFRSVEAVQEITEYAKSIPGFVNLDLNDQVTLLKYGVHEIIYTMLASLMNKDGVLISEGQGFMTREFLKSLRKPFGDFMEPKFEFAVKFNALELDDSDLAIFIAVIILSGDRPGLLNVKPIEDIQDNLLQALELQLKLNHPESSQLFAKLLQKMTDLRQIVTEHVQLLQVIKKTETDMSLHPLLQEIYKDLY
How it was run: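 MCF-7 cells transfected with a pPPRE3tk-luc reporter are exposed to compound (10μM) for 24 h. Luciferase activity is normalized to β-Gal activity and expressed as fold induction over a solvent control set to 1. Three independent experiments are run, each with duplicate transfections. Values are mean ± s.e.m.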

Rattus norvegicus [2] = species: Rattus norvegicus; assay: Blocking activity at AT1 receptor in rat aortic vascular smooth muscle cells assessed as inhibition of angiotensin-2-induced calcium flux at 10 uM preincubated for 20 mins followed by angiotensin-2 addition by Fura-2-AM dye based scanning fluorometric method relative to control
How it was run: (§1)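 Rat aortic smooth muscle cells. Angiotensin II-mediated intracellular calcium release is followed by fluorescence. A first screen is run at a single concentration. Compounds that pass are retested at various concentrations to derive IC50, with losartan tested in each experiment. Values are expressed as the ratio of the compound's IC50 to losartan's IC50.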

Rattus norvegicus [3] = species: Rattus norvegicus; assay: Ratio of test compound IC50 to losartan IC50 for bocking activity at AT1 receptor in rat aortic vascular smooth muscle cells assessed as inhibition of angiotensin-2-induced calcium flux; how it was run: as §1
Rattus norvegicus [4] = assay: Antihypertensive activity in angiotensin 2-induced Wistar rat hypertensive model assessed as reduction in angiotensin 2-induced mean arterial pressure at 6 x 10^-5mol/kg, iv; format: functional, organism-based
How it was run: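 Adult male Wistar rats; angiotensin II given as i.v. bolus at 10-10 mol/kg, with no pretreatment or after i.v. pretreatment at 6.10−5 mol/kg. Read-out is the change in mean arterial pressure in mm Hg, reported as mean ± sem.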

| SMILES | Activity [1] | inhibition (Rattus norvegicus [2]) | Ratio IC50 (Rattus norvegicus [3]) | Activity (Rattus norvegicus [4]) |
| --- | --- | --- | --- | --- |
| CC(C)(C)OC(=O)c1ccccc1-c1ccc(Cn2cc(COc3ccc(CC4SC(=O)NC4=O)cc3)nn2)cc1 (configuration not stated) | Active | – | – | – |
| CCCCc1nc(Cl)c(CO)n1Cc1ccc(-c2ccccc2-c2nnn[nH]2)cc1 | inactive | 78% | – | Active |
| COC(=O)c1ccccc1N[C@@H](Cc1ccc(OCC2(C)CCc3c(C)c(O)c(C)c(C)c3O2)cc1)C(=O)O (some centres not stated) | Active | – | – | – |
| Cc1c(C)c2c(c(C)c1OCc1ccc(-c3ccccc3C(=O)O)cc1)CCC(C)(COc1ccc(/C=C3\SC(=O)NC3=O)cc1)O2 (configuration not stated) | Active | – | – | – |
| CCCCc1nc(Cl)c(/C=C/C(=O)Oc2ccc(C[C@H](Nc3ccccc3C(=O)OC)C(=O)O)cc2)n1Cc1ccc(-c2ccccc2-c2nn[nH]n2)cc1 | Active | > 50% | 3.8 | – |
| CCCCc1nc(Cl)c(/C=C/C(=O)Oc2ccc(CC3SC(=O)NC3=O)cc2)n1Cc1ccc(-c2ccccc2-c2nn[nH]n2)cc1 (configuration not stated) | Active | > 50% | 3.2 | – |
| O=C1NC(=O)C(Cc2ccc(OCCc3cn(Cc4ccc(-c5ccccc5C(=O)O)cc4)nn3)cc2)S1 (configuration not stated) | inactive | inactive | – | – |
| Cc1c(C)c2c(c(C)c1OCc1ccc(-c3ccccc3C(=O)O)cc1)CCC(C)(COc1ccc(CC3SC(=O)NC3=O)cc1)O2 (configuration not stated) | Active | inactive | – | – |
| Cc1c(C)c2c(c(C)c1OCc1ccc(-c3ccccc3C(=O)OC(C)(C)C)cc1)CCC(C)(COc1ccc(/C=C3\SC(=O)NC3=O)cc1)O2 (configuration not stated) | Active | – | – | – |
| O=C1NC(=O)C(Cc2ccc(OCc3cn(Cc4ccc(-c5ccccc5C(=O)O)cc4)cn3)cc2)S1 (configuration not stated) | inactive | > 50% | 3.4 | – |
| CCCCCS(=O)(=O)NC(=O)/C=C/c1c(Cl)nc(CCCC)n1Cc1ccc(-c2ccccc2-c2nn[nH]n2)cc1 | Active | > 50% | 11.1 | – |
| CCCCc1nc(Cl)c(CCCOc2ccc(CC3SC(=O)NC3=O)cc2)n1Cc1ccc(-c2ccccc2-c2nn[nH]n2)cc1 (configuration not stated) | inactive | > 50% | 0.4 | – |
| CCCCc1nc(CCCOc2ccc(CC3SC(=O)NC3=O)cc2)cn1Cc1ccc(-c2ccccc2C(=O)O)cc1 (configuration not stated) | Active | > 50% | 16.2 | – |
| O=C1NC(=O)C(Cc2ccc(OCc3cn(Cc4ccc(-c5ccccc5C(=O)O)cc4)nn3)cc2)S1 (configuration not stated) | inactive | inactive | – | – |
| CCCCc1ncc(CCCOc2ccc(CC3SC(=O)NC3=O)cc2)n1Cc1ccc(-c2ccccc2-c2nn[nH]n2)cc1 (configuration not stated) | inactive | > 50% | 1.1 | – |

More lines, main results first:

| Activity [1] | inhibition (Rattus norvegicus [2]) | Ratio IC50 (Rattus norvegicus [3]) | SMILES | Activity (Rattus norvegicus [4]) |
| --- | --- | --- | --- | --- |
| Active | inactive | – | COC(=O)c1ccccc1N[C@@H](Cc1ccc(OCC2(C)CCc3c(C)c(OCc4ccc(-c5ccccc5C(=O)O)cc4)c(C)c(C)c3O2)cc1)C(=O)O (some centres not stated) | – |
| Active | > 50% | 5 | CCCCc1nc(COc2ccc(CC3SC(=O)NC3=O)cc2)cn1Cc1ccc(-c2ccccc2C(=O)O)cc1 (configuration not stated) | – |
| Active | inactive | – | CCCCc1c(COc2ccc(CC3SC(=O)NC3=O)cc2)nnn1Cc1ccc(-c2ccccc2C(=O)O)cc1 (configuration not stated) | – |
| inactive | > 50% | 6.3 | CCCCc1nc(Cl)c(COc2ccc(CC3SC(=O)NC3=O)cc2)n1Cc1ccc(-c2ccccc2-c2nn[nH]n2)cc1 (configuration not stated) | Active |
| inactive | < 50% | – | CCCCc1nc(Cl)c(COc2ccc(/C=C3\SC(=O)NC3=O)cc2)n1Cc1ccc(-c2ccccc2-c2nn[nH]n2)cc1 | – |
| Active | – | – | CC(C)(C)OC(=O)c1ccccc1-c1ccc(Cn2cc(CCOc3ccc(CC4SC(=O)NC4=O)cc3)nn2)cc1 (configuration not stated) | – |
| Active | – | – | CCCc1nc2c(C)cc(-c3nc4ccccc4n3C)cc2n1Cc1ccc(-c2ccccc2C(=O)O)cc1 | – |
| Active | > 50% | 43.2 | CCCCCCCCCCCCOCc1c(Cl)nc(CCCC)n1Cc1ccc(-c2ccccc2-c2nn[nH]n2)cc1 | – |
